Measurements reported in ChEMBL document CHEMBL1926540, “Conformationally restricted analogs of the direct thrombin inhibitor FM 19” (Bioorg Med Chem, 2011).

target: Prothrombin (Homo sapiens, UniProt P00734); experiment: Inhibition of human alpha-thrombin using sarcosine-Pro-Arg-p-nitroanilide as substrate preincubated for 5 mins before substrate addition measured after 10 mins by spectrophotometry
Procedure, shortened: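 Human α-thrombin (>95% pure, 5070 U/mg) kept on ice in assay buffer (10 mM Tris, 150 mM NaCl, pH 7.6). Enzyme preincubated with peptide 5 min at 37 °C, then chromogenic substrate added. Final concentrations: 2 nM enzyme, 200 substrate. Nine peptide concentrations, each in triplicate.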

Row | Compound | IC50 [µM]
1 | Cc1ccc(C[C@H](NC(=O)[C@@H](C)NC(=O)[C@@H]2CCCN2C(=O)[C@@H]2C[C@@H]3CCCC[C@@H]3N2C(=O)Cc2cccc(C(=N)N)c2)C(N)=O)cc1 | 26.2
2 | Cc1ccc(C[C@H](NC(=O)[C@@H](C)NC(=O)[C@@H]2CCCN2C(=O)[C@@H]2C[C@@H]3CCCC[C@@H]3N2C(=O)c2cccc(C(=N)N)c2)C(N)=O)cc1 | 1.03
3 | Cc1ccc(C[C@H](NC(=O)[C@@H](C)NC(=O)[C@@H]2CCCN2C(=O)[C@@H]2C[C@@H]3CCCC[C@@H]3N2C(=O)[C@@H](C)CCCN=C(N)N)C(N)=O)cc1 | 9.8
4 | H-RPPGF-OH | 601
5 | Cc1ccc(C[C@H](NC(=O)[C@@H](C)NC(=O)[C@@H]2CCCN2C(=O)[C@@H]2C[C@@H]3CCCC[C@@H]3N2C(=O)c2ccc(NC(=N)N)cc2)C(N)=O)cc1 | 0.57
6 | Cc1ccc(C[C@H](NC(=O)[C@@H](C)NC(=O)[C@@H]2CCCN2C(=O)[C@@H]2C[C@@H]3CCCC[C@@H]3N2C(=O)[C@@H](N)CCCN=C(N)N)C(N)=O)cc1 | 73
7 | Cc1ccc(C[C@H](NC(=O)[C@@H](C)NC(=O)[C@@H]2CCCN2C(=O)[C@@H]2C[C@@H]3CCCC[C@@H]3N2C(=O)c2ccc(C(=N)N)cc2)C(N)=O)cc1 | 0.51
8 | Cc1ccc(C[C@H](NC(=O)[C@@H](C)NC(=O)[C@@H]2CCCN2C(=O)[C@@H]2C[C@@H]3CCCC[C@@H]3N2C(=O)[C@H](C)CCCN=C(N)N)C(N)=O)cc1 | 98
9 | Cc1ccc(C[C@H](NC(=O)[C@@H](C)NC(=O)[C@@H]2CCCN2C(=O)[C@@H]2C[C@@H]3CCCC[C@@H]3N2C(=O)Cc2ccc(C(=N)N)cc2)C(N)=O)cc1 | 0.45
10 | Cc1ccc(C[C@H](NC(=O)[C@@H](C)NC(=O)[C@@H]2CCCN2C(=O)[C@@H]2C[C@@H]3CCCC[C@@H]3N2C(=O)[C@H]2CC[C@H](N=C(N)N)CC2)C(N)=O)cc1 | 2.5
11 | Cc1ccc(C[C@H](NC(=O)[C@@H](C)NC(=O)[C@@H]2CCCN2C(=O)[C@@H]2C[C@@H]3CCCC[C@@H]3N2C(=O)[C@H](N)CCCN=C(N)N)C(N)=O)cc1 | 4.4
12 | Cc1ccc(C[C@H](NC(=O)[C@@H](C)NC(=O)[C@@H]2CCCN2C(=O)[C@@H]2C[C@@H]3CCCC[C@@H]3N2C(=O)[C@H]2CC[C@@H](N=C(N)N)CC2)C(N)=O)cc1 | 19.5
